How the values were obtained:
[1] = biological target: T1, Cyclooxygenase (Homo sapiens, UniProt P35354+P23219); test: Inhibitory activity against Prostaglandin G/H synthase at 1 uM concentration; format: protein assay
Method in brief: (§1)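 Human platelets (10^7/0.5 mL) in Ca2+-free pH 7 phosphate buffer incubated with compound for 15 min at 37 °C with shaking. Prostaglandin-thromboxane band areas measured as % of total radioactivity. Inhibition = (1 − cmd/cntl) × 100; single determination run in duplicate; ANOVA, p<0.05.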

[2] = biological target: T1, Cyclooxygenase; test: Inhibitory activity against Prostaglandin G/H synthase at 10 uM concentration; format: protein assay; method in brief: as §1
[3] = biological target: T2, Polyunsaturated fatty acid 5-lipoxygenase (Homo sapiens) (UniProt P09917); test: Inhibitory activity against 5-lipoxygenase at 10 uM concentration
T2 sequence (whole entry): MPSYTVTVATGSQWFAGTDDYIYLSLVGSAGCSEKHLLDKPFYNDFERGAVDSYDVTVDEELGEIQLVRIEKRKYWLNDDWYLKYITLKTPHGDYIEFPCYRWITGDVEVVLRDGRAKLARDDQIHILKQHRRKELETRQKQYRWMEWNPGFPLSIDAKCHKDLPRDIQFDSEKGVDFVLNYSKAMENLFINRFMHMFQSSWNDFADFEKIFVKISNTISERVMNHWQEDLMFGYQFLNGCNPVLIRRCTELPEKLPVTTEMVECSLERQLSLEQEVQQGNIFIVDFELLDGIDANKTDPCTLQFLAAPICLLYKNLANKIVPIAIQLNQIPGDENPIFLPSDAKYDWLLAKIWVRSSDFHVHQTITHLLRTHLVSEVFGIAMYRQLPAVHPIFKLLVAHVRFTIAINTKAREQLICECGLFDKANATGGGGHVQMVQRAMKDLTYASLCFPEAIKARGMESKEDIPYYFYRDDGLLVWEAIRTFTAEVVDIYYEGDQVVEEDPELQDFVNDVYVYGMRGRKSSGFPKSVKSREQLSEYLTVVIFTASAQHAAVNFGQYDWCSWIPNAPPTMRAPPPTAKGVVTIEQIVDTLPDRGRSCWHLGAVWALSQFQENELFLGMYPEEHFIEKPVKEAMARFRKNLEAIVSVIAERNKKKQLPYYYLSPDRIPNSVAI
Method in brief: (§2)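 Human peripheral blood leukocytes (5 × 10^6/0.5 mL) in pH 7.2 phosphate buffer with 0.6 mM Ca2+ and 1.0 mM Mg2+ incubated with compound for 15 min at 37 °C with shaking. 5-HETE band area measured as % of total radioactivity. Inhibition = (1 − cmd/cntl) × 100; single determination in duplicate; ANOVA, p<0.05.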

[4] = biological target: T2, Polyunsaturated fatty acid 5-lipoxygenase (Homo sapiens); test: Inhibitory activity against lipoxygenase (LO) at 1 uM concentration; method in brief: as §2
[5] = biological target: T2, Polyunsaturated fatty acid 5-lipoxygenase (Homo sapiens); test: Inhibitory activity against lipoxygenase (LO) at 10 uM concentration; method in brief: as §2
[6] = test system: Rattus norvegicus; test: Inhibitory activity against developing adjuvant-induced arthritis (Dev AA) in rat at 50 mg/kg concentration; format: functional
[7] = test system: Rattus norvegicus; test: Inhibitory activity against developing adjuvant-induced arthritis (Dev AA) in rat at 25 mg/kg concentration; format: functional
[8] = biological target: T2, Polyunsaturated fatty acid 5-lipoxygenase (Homo sapiens); test: Inhibitory activity against lipoxygenase (LO) at 1 uM concentration; % inhibition not statistically different from control; method in brief: as §2
[9] = biological target: T1, Cyclooxygenase; test: Inhibitory activity against Prostaglandin G/H synthase from human platelets was determined
[10] = test system: Rattus norvegicus; test: Inhibitory activity against developing adjuvant-induced arthritis (Dev AA) in rat at 5 mg/kg concentration; decrease in paw volume statistically significant compared to control.; format: functional
[11] = biological target: T2, Polyunsaturated fatty acid 5-lipoxygenase (Homo sapiens); test: Inhibitory activity against 5-lipoxygenase at 1 uM concentration; method in brief: as §2
[12] = species on record: Rattus norvegicus; test: Effective dose of compound to inhibit adjuvant-induced arthritis (Dev AA) in rat; format: functional
[13] = test system: Rattus norvegicus; test: Effective dose of compound to inhibit carrageenan induced paw edema in rat was determined; format: functional
Method in brief: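 Male CD rats (150 ± 10 g), 10 per group. Compound or vehicle (1% acacia in water) given orally 1 h before subplantar injection of 0.1 mL 1% carrageenan in saline into the right hind paw. Paw volume measured by mercury displacement before dosing and 3 h after carrageenan; the difference is the edema volume.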

[14] = species on record: Rattus norvegicus; test: Effective dose of compound to inhibit acetic acid induced writhing in rat was determined; format: functional
[15] = species on record: Rattus norvegicus; test: Dose of compound to produce a 50% ulcerogenic response in rats was determined; format: functional
Method in brief: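 Ulcerogenic dose: value taken as the dose giving 50% response on a graded scale, 0% = no ulcers or redness in stomach or intestines, 100% = major lesions in both stomach and intestines. Method follows a cited procedure.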

[16] = species on record: Rattus norvegicus; test: Effective dose of compound to inhibit established adjuvant arthritis (EstAA) in rat; format: functional
Method in brief: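 Arthritis induced in male Lewis rats with Mycobacterium butyricum adjuvant in the right hind footpad. Rats with arthritis established by day 14 after injection were selected, then dosed orally for 14 days. Noninjected paw volume measured by mercury displacement. % inhibition versus untreated arthritic controls.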

[17] = test system: Rattus norvegicus; test: Inhibitory activity against developing adjuvant-induced arthritis (Dev AA) in rat at 5 mg/kg concentration; format: functional

Compound | inhibition [1] | inhibition [2] | inhibition [3] | inhibition [4] | inhibition [5] | inhibition [11] | inhibition in vivo at 50 mg/kg [6] | further results
Oc1ccc(/C=C/c2cccnc2)cc1 | 28% | 5% | 41% |  |  |  |  | 
COc1ccc(/C=C/c2cc(C(C)(C)C)c(O)c(C(C)(C)C)c2)cc1OC |  |  |  | 12% | 20% |  | 26% | 
CC(C)(C)c1cc(CCc2cccnc2)cc(C(C)(C)C)c1O |  |  |  | 13% | 63% |  |  | inhibition in vivo at 25 mg/kg [7]: 3%
CC(C)c1cc(/C=C/c2cccs2)cc(C(C)C)c1O |  |  |  | 82% |  |  |  | 
CC(C)c1cc(/C=C/c2cccnc2)cc(C(C)C)c1O |  |  |  | 73% | 87% |  |  | inhibition in vivo at 25 mg/kg [7]: 17%
CC(C)(C)c1cc(/C=C/c2cccs2)cc(C(C)(C)C)c1O |  |  |  | 25% | 88% |  | 77% | IC50 [9]: 63 nM; inhibition in vivo at 5 mg/kg [10]: 57%
CC(C)(C)c1cc(C(=O)/C=C/c2ccsc2)cc(C(C)(C)C)c1O | 73% | 83% | 69% |  |  | 16% | 13% | 
COc1ccc(/C=C/c2cc(C(C)(C)C)c(O)c(C(C)(C)C)c2)cc1 |  |  |  | 18% | 12% |  | 0% | 
CC(C)(C)c1cc(/C=C2\CCOC2=O)cc(C(C)(C)C)c1O |  |  | 67% |  |  | 34% |  | inhibition in vivo at 5 mg/kg [17]: 39%; inhibition in vivo at 25 mg/kg [7]: 63%
Cc1ccc(/C=C/c2cc(C(C)(C)C)c(O)c(C(C)(C)C)c2)cc1 | 12% | 52% | 27% |  |  | 6% | 97% | inhibition in vivo at 5 mg/kg [17]: 55%
CCOC(=O)/C(=C\c1cc(C(C)(C)C)c(O)c(C(C)(C)C)c1)c1cccnc1 | 54% | 78% | 83% |  |  | 23% | 24% | 
CC(C)(C)c1cc(C(=O)c2cccs2)cc(C(C)(C)C)c1O [PRIFELONE] |  |  |  | 17% | 82% |  |  | inhibition in vivo at 5 mg/kg [17]: 24%; inhibition in vivo at 25 mg/kg [7]: 96%
CC(C)(C)c1cc(/C=C/c2ccc(Cl)cc2)cc(C(C)(C)C)c1O | 31% | 66% | 16% |  |  | 6% | 42% | 
Cc1cc(/C=C/c2cccnc2)cc(C(C)(C)C)c1O |  |  |  | 75% | 85% |  |  | inhibition in vivo at 25 mg/kg [7]: 22%
CC(C)(C)c1cc(/C=C/c2cccnc2)ccc1O |  |  |  | 29% | 81% |  |  | inhibition in vivo at 25 mg/kg [7]: 3%
CC(C)(C)c1cc(/C=C/c2cccc(C(F)(F)F)c2)cc(C(C)(C)C)c1O | 9% | 18% |  |  | 22% | 19% | 0% | 
CC(C)(C)c1cc(/C=C/c2ccccc2C(=O)O)cc(C(C)(C)C)c1O | 21% | 53% |  |  |  | 10% |  | 
CC(C)(C)c1cc(/C=C/c2ccc(F)cc2)cc(C(C)(C)C)c1O | 52% | 70% | 46% |  |  | 23% | 58% | 
CC(C)(C)c1cc(/C=C/c2ccc(Cl)c(Cl)c2)cc(C(C)(C)C)c1O | -16% | -5% | 3% |  |  | 18% | 10% | 

Now from value to compound, other results behind:

inhibition [1] | inhibition [2] | inhibition [3] | inhibition [4] | inhibition [5] | inhibition [11] | Compound | inhibition in vivo at 50 mg/kg [6] | further results
 |  |  |  | 49% |  | CC(C)(C)c1cc(C/C=C/c2cccs2)cc(C(C)(C)C)c1O |  | inhibition [8]: 7%
 |  |  | 26% | 84% |  | CC(C)(C)c1cc(/C=C/c2cccnc2)cc(C(C)(C)C)c1O | 82% | ED50 [12]: 2.1 mg/kg; ED50 [13]: 16.5 mg/kg; ED50 [14]: 3.9 mg/kg; UD50 [15]: 202 mg/kg; ED50 [16]: 4 mg/kg; inhibition in vivo at 5 mg/kg [10]: 56%
 |  |  | 19% | 28% |  | CC(C)(C)c1cc(/C=C/c2ccc(Cl)s2)cc(C(C)(C)C)c1O | 45% | 
 |  |  | 27% |  |  | CCC(C)(C)c1cc(/C=C/c2cccnc2)cc(C(C)(C)CC)c1O |  | inhibition in vivo at 25 mg/kg [7]: 50%
 |  |  | 9% | 81% |  | CC(C)(C)c1cc(/C=C/c2ccsc2)cc(C(C)(C)C)c1O | 62% | inhibition in vivo at 5 mg/kg [17]: 31%
24% | 73% | 59% |  |  | 21% | CC(C)(C)c1cc(/C=C/c2ccc[n+]([O-])c2)cc(C(C)(C)C)c1O |  | inhibition in vivo at 25 mg/kg [7]: 26%
72% | 83% |  |  | 59% | 10% | CC(C)(C)c1cc(C(=O)/C=C/c2cccs2)cc(C(C)(C)C)c1O | 0% | 
 |  |  |  | 6% |  | CC(C)(C)c1cc(/C=C/c2ccncc2)cc(C(C)(C)C)c1O | 0% | 
34% | 79% | 14% |  |  | 12% | CC(C)(C)c1cc(/C=C/c2ccccc2)cc(C(C)(C)C)c1O | 42% | 
44% | 75% | 84% |  |  | 39% | CC(C)(C)c1cc(/C=C/C(=O)c2cccs2)cc(C(C)(C)C)c1O | 8% | 
 |  |  | 34% | 88% |  | CC(C)(C)c1cc(/C=C/c2ccccn2)cc(C(C)(C)C)c1O | 74% | inhibition in vivo at 5 mg/kg [17]: 36%
56% | 80% |  |  | 91% | 53% | CC(C)(C)c1cc(/C=C/C(=O)c2ccsc2)cc(C(C)(C)C)c1O | 0% | 
 |  |  | 10% |  |  | CCC(C)(C)c1cc(/C=C/c2cccs2)cc(C(C)(C)CC)c1O |  | inhibition in vivo at 25 mg/kg [7]: 40%
